Assay results: ChEMBL document CHEMBL4261579, “β-amino alcohols and their respective 2-phenyl-N-alkyl aziridines as potential DNA minor groove binders” (Eur J Med Chem, 2018)

Legend:
[1] = Selectivity index, ratio of CC50 for human MCF10 cells to IC50 for human MDA-MB-231 cells; assay type: toxicity; conditions: MCF10 cells versus MDA-MB-231 cells, read-out: Ratio CC50/IC50
[2] = Antiproliferative activity against human MCF10 cells after 48 hrs by MTT assay; assay type: cell-based
Outline: (§1)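 MCF-10, MCF-7 or MDA-MB-231 cells, 5.0×10^5 cells seeded and grown 24 h, then exposed 48 h at 37°C to serial dilutions from 500 to 3.9 μM (DMSO 0,5%). Read-out by MTT (2.0 mg/mL in PBS), formazan dissolved in DMSO, absorbance at 570 nm. Viability is given as % of untreated cells, with IC50 from curve fitting. Mean of triplicates.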

MCF7 = experiment: Antiproliferative activity against human MCF7 cells after 48 hrs by MTT assay; assay type: functional, cell-based; conditions: MCF7, 48 h; outline: as §1
[3] = Selectivity index, ratio of CC50 for human MCF10 cells to IC50 for human MCF7 cells; assay type: toxicity; conditions: MCF10 cells versus MCF7 cells, read-out: Ratio CC50/IC50
MDA-MB-231 [4] = experiment: Antiproliferative activity against human MDA-MB-231 cells after 48 hrs by MTT assay; assay type: functional, cell-based; conditions: MDA-MB-231, 48 h; outline: as §1
Calf thymus DNA = experiment: Binding affinity to calf thymus DNA at 10^-6 mol/L after 5 mins by UV/Visible spectrophotometric method; assay type: nucleic-acid assay; conditions: Bos taurus
Outline: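 Calf-thymus DNA dissolved in Tris buffer (5 mM Tris-HCl, 50 mM NaCl, pH 7.4), stirred about 12 h, A260/A280 1.86, quantified at 260 nm (ε 6600 M⁻¹ cm⁻¹). Kb was taken from a Benesi-Hildebrand fit.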

MDA-MB-231 [5] = experiment: Induction of apoptosis in human MDA-MB-231 cells assessed as late apoptotic cells after 48 hrs by Annexin V/FITC-propidium iodide staining-based flow cytometric analysis (reference value: 10.7%)
MDA-MB-231 [6] = experiment: Induction of apoptosis in human MDA-MB-231 cells assessed as necrotic cells after 48 hrs by Annexin V/FITC-propidium iodide staining-based flow cytometric analysis (reference value: 7.2%)
MDA-MB-231 [7] = experiment: Induction of apoptosis in human MDA-MB-231 cells assessed as early apoptotic cells after 48 hrs by Annexin V/FITC-propidium iodide staining-based flow cytometric analysis (reference value: 9.0%)

What does the source list for `c1ccc(CCN2CC2c2ccccc2)cc1` (stereo unspecified)?
selectivity ratio [1]: 1.97; CC50 at 48 h [2]: 37.6 µM; IC50 (MCF7): 170 µM; selectivity ratio [3]: 0.2; IC50 (MDA-MB-231 [4]): 19 µM

Which selectivity ratio [1] does the source give for `c1ccc(CCCN2CC2c2ccccc2)cc1` (stereo unspecified) here?
Its selectivity ratio is 1.77.

And the CC50 at 48 h [2]?
Its CC50 at 48 h is 35.4 µM.

What about the IC50 (MCF7) of the same compound?
The IC50 was 24.5 µM.

And the selectivity ratio [3]?
The selectivity ratio was 1.44.

What about the IC50 (MDA-MB-231 [4]) of the same compound?
The IC50 was 19.9 µM.

Which selectivity ratio [1] does the source give for `OC(CNCCCCc1ccccc1)c1ccccc1` (stereo unspecified) here?
Its selectivity ratio is 2.11.

What about the CC50 at 48 h [2] of the same compound?
Its CC50 at 48 h is 107 µM.

What about the IC50 (MCF7) of the same compound?
Its IC50 is 37.2 µM.

What about the selectivity ratio [3] of the same compound?
The selectivity ratio was 2.88.

What about the IC50 (MDA-MB-231 [4]) of the same compound?
The IC50 was 50.8 µM.

And the Kb (Calf thymus DNA)?
Its Kb is 1.59 ×10⁵ /M.

With `OC(CNc1ccccc1)c1ccccc1` (stereo unspecified) as the compound, how does the selectivity ratio [1] read?
The selectivity ratio was 1.33.

What about the CC50 at 48 h [2] of the same compound?
Its CC50 at 48 h is 316 µM.

What about the IC50 (MCF7) of the same compound?
Its IC50 is 236 µM.

And the selectivity ratio [3]?
The selectivity ratio was 1.33.

What about the IC50 (MDA-MB-231 [4]) of the same compound?
Its IC50 is 237 µM.

Which selectivity ratio [1] does the source give for `OC(CNCc1ccccc1)c1ccccc1` (stereo unspecified) here?
Its selectivity ratio is 0.89.

And the CC50 at 48 h [2]?
The CC50 at 48 h was 202 µM.

What about the IC50 (MCF7) of the same compound?
The IC50 was 210 µM.

And the selectivity ratio [3]?
The selectivity ratio was 0.96.

What about the IC50 (MDA-MB-231 [4]) of the same compound?
Its IC50 is 225 µM.

Which results are given for `OC(CNCCc1ccccc1)c1ccccc1` (stereo unspecified)?
selectivity ratio [1]: 1.04; CC50 at 48 h [2]: 198 µM; IC50 (MCF7): 318 µM; selectivity ratio [3]: 0.62; IC50 (MDA-MB-231 [4]): 190 µM

For `c1ccc(CCCCN2CC2c2ccccc2)cc1` (stereo unspecified), which selectivity ratio [1] is on record?
The selectivity ratio was 4.08.

What about the Activity (MDA-MB-231 [5]) of the same compound?
The Activity was 40%.

What about the CC50 at 48 h [2] of the same compound?
Its CC50 at 48 h is 43.3 µM.

And the IC50 (MCF7)?
The IC50 was 24.7 µM.

What about the selectivity ratio [3] of the same compound?
The selectivity ratio was 1.83.

And the IC50 (MDA-MB-231 [4])?
The IC50 was 11.1 µM.

And the Activity (MDA-MB-231 [6])?
The Activity was 3.3%.

Which results are given for `c1ccc(CN2CC2c2ccccc2)cc1` (stereo unspecified)?
selectivity ratio [1]: 1.01; CC50 at 48 h [2]: 41 µM; IC50 (MCF7): 27.8 µM; selectivity ratio [3]: 1.47; IC50 (MDA-MB-231 [4]): 40.4 µM

For `CCCCNCC(O)c1ccccc1` (stereo unspecified), which selectivity ratio [1] is on record?
Its selectivity ratio is 0.72.

And the CC50 at 48 h [2]?
The CC50 at 48 h was 188 µM.

What about the IC50 (MCF7) of the same compound?
Its IC50 is 280 µM.

What about the selectivity ratio [3] of the same compound?
The selectivity ratio was 0.67.

What about the IC50 (MDA-MB-231 [4]) of the same compound?
Its IC50 is 259 µM.

Which selectivity ratio [1] does the source give for `OC(CNCCCc1ccccc1)c1ccccc1` (stereo unspecified) here?
Its selectivity ratio is 1.92.

What about the CC50 at 48 h [2] of the same compound?
Its CC50 at 48 h is 196 µM.

And the IC50 (MCF7)?
The IC50 was 96.4 µM.

What about the selectivity ratio [3] of the same compound?
The selectivity ratio was 2.02.

And the IC50 (MDA-MB-231 [4])?
Its IC50 is 102 µM.

For `OC(CNCCCCc1ccccc1)c1ccc(Br)cc1` (stereo unspecified), which Activity (MDA-MB-231 [7]) is on record?
Its Activity is 33.6%.

And the selectivity ratio [1]?
Its selectivity ratio is 2.57.

What about the Activity (MDA-MB-231 [5]) of the same compound?
Its Activity is 56.8%.

And the CC50 at 48 h [2]?
The CC50 at 48 h was 58.5 µM.

And the IC50 (MCF7)?
Its IC50 is 14.5 µM.

What about the selectivity ratio [3] of the same compound?
Its selectivity ratio is 4.04.

What about the IC50 (MDA-MB-231 [4]) of the same compound?
Its IC50 is 22.7 µM.

And the Activity (MDA-MB-231 [6])?
The Activity was 6.7%.

What does the source list for `OC(CNCc1ccccc1)c1ccc(Br)cc1` (stereo unspecified)?
selectivity ratio [1]: 1.56; CC50 at 48 h [2]: 116 µM; IC50 (MCF7): 53 µM; selectivity ratio [3]: 2.18; IC50 (MDA-MB-231 [4]): 73.9 µM
